Runt-SMMHC FRET – inhibitors of RUNX1 Runt–CBFb-SMMHC binding, primary screen, biochemical, FRET, Cerulean-Runt, Venus-CBFb-SMMHC, uHTS; AID 1434, 2008; inhibition, % at 20 µM; Cerulean-Runt/Venus-CBFb-SMMHC FRET ratio 530/480, 1 h; 0.74% of 220,000 active; Runt-related transcription factor 1 (Homo sapiens) + Core-binding factor subunit beta …;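 active = mean inhibition across duplicate retests at 20 µM reaching about 50%, limit read from the data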;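 also: 0% = DMSO wells and 100% = wells with excess untagged CBFb-SMMHC; inhibitors lower the FRET ratio by blocking Runt binding to CBFb-SMMHC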
Runt-CBFb FRET – inhibitors of RUNX1 Runt–CBFb binding, primary screen, biochemical, FRET, Cerulean-Runt, Venus-CBFb, uHTS; inhibition, % at 20 µM; 0.46% of 220,000 active; Cerulean-Runt/Venus-CBFb FRET ratio 530/480, 1 h;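 active = inhibition over about 50% at 20 µM in the single-dose screen, limit read from the data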;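 also: 0% = DMSO wells and 100% = excess unlabeled CBFb competitor control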
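Assay system: Cerulean-Runt domain fusion protein, energy donor; Signal: fluorescence energy transfer, 422 nm excitation, 530/480 nm emission; Timing: 1 h compound exposure, room temperature; Control set: unlabeled CBFb; Medium: Tris buffer pH 7.5 with salts and BSA; Compound: single test concentration of 20 µM, 1% DMSO final; Probe or stimulus: Venus-CBFb 100 nM.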
PHOSPHO1 block – PubChem AID 1565. Phosphoethanolamine/phosphocholine phosphatase (Homo sapiens), Q8TCT1. recombinant PHOSPHO1, absorbance phosphatase assay. inhibition, % at 13.3 µM. 1.1% of 290,000 active; in the data active = inhibition above about 60%
Efa HMGR inh – inhibitors of E. faecalis class II HMGR, primary screen, biochemical, Enterococcus faecalis; HMG-CoA reductase (Enterococcus faecalis, mvaE); purified E. faecalis HMGR, NADPH absorbance 340 nm kinetic; inhibition, % at 10 µM; 0.41% of 190,000 active;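 active = inhibition above a set limit, the median over all tested compounds plus 3 SD, cut at about 9.5% in these data; inconclusive = no clear call, values can overlap the other calls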;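 also: enzyme runs in reverse so mevalonate oxidation gives rising NADPH absorbance; 0% = complete reaction with DMSO and 100% = background rate lacking mevalonate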
Wee1 degr inh – Wee1 degradation inhibitors, primary screen, cell-based, HeLa, Wee1K328M-luciferase, luminescence. HeLa Luc-Wee1K328M stability; 100% = proteasome inhibitor MG132 effect. reporter increase, % at 5 µM. 1.2% of 220,000 active. AID 1321, 2008. Wee1-like protein kinase (Homo sapiens), P30291;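 active = activation above the mean of all tested compounds plus 3 SD, set per screening run, cut at about 8.8% in these data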;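 also: cells exposed to compound for 20 h before luminescence read; 0% = DMSO alone and 100% = MG132 at 30 µM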
Target sequence (P30291 whole entry K328M): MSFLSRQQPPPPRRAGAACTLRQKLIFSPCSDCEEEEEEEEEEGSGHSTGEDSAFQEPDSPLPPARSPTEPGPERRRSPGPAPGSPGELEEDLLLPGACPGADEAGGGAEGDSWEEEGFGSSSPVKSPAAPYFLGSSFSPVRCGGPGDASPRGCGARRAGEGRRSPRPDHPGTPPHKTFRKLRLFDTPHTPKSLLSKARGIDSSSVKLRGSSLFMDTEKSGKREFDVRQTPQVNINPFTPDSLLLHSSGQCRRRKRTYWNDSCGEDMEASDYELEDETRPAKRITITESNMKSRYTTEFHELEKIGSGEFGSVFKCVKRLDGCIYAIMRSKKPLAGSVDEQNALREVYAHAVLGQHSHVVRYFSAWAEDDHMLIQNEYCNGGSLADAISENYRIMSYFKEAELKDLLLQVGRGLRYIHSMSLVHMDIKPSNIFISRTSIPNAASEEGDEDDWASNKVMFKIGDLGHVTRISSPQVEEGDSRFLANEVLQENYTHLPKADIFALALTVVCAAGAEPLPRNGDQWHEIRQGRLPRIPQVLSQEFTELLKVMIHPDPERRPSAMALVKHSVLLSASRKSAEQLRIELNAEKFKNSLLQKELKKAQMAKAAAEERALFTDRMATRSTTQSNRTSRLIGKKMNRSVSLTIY
RanGTP-Imp inh – inhibitors of RanGTP-importin-beta interaction, primary screen, biochemical, FRET, CFP-Ran, YFP-importin-beta, homogeneous. AID 2216, 2009. inhibition, % (concentration not given with the values). 1.1% of 300,000 active. cell-free CFP-Ran/YFP-importin-beta FRET ratio. Ran GTPase (GTP-bound) - importin-beta complex;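 active = more than half of the replicate wells show a fall in the fluorescence ratio signal beyond about 16%, limit read from the data, passing the limit was not always enough; inconclusive = exactly half of the replicate wells pass the set limit; inactive = fewer than half of replicates pass the limit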;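 also: 0% = DMSO wells and 100% = Ran loaded with GDP instead of GTP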
* = called active by the depositor; ? = inconclusive; . = no result shown. Compounds with a hit are over-represented: about 3.4% of the library has one in this group of screens.

SMILES	Runt-SMMHC FRET	Runt-CBFb FRET	PHOSPHO1 block	Efa HMGR inh	Wee1 degr inh	RanGTP-Imp inh
Cc1nnc(SCC(C)C)[nH]c1=O	4	1	-11	-5	9.4*	-3
COCc1cc(C)nc2sc(C(=O)Nc3nccs3)c(N)c12	-88	1	83*	2	4	-13
COc1ccc(C(=O)NC(=S)NCc2ccccc2)cc1	-1	0	62*	1	1	-1
CCn1c(N2CCN(CC(=O)c3c[nH]c4ccccc34)CC2)nc2c1c(=O)[nH]c(=O)n2C	-5	-2	74*	-1	-1	5
CC(C)OC(=O)CSc1nnc(-c2ccc(C(C)(C)C)cc2)n1N	39	40	67*	2	0	-2
CC(=O)c1cccc(NS(=O)(=O)c2ccc(-c3cnc(C4CC4)o3)cc2)c1	.	.	32	.	.	0
COc1cc(NC(=S)Nc2cccnc2)cc(OC)c1	9	23	-38	1	-2	-1
CCn1nc(NC(=O)c2ccccc2)c2cc3cccc(C)c3nc21	86*	62*	-8	.	2	69*
O=C(CSc1ncccn1)N1CCN(C(c2ccccc2)c2ccccc2)CC1	11	-12	86*	-2	-2	-3
N#Cc1c(N)n(CCNC(=O)c2cccs2)c2nc3ccccc3nc12	58*	105*	-18	-7	0	64*
CCC(C)[C@H](NC(=O)NCC1CCCO1)C(=O)OC (some centres undefined)	-2	-1	14	-1	-2	6
CC(C)(C)C(=O)N1CCC[C@H]1C(O)(c1ccccc1)c1ccccc1	-3	-3	2	14*	-3	1
COc1ccccc1Nc1nc(-c2sc(NC(=O)c3ccco3)nc2C)cs1	9	8	86*	-9	-1	3
S=c1[nH]nc(-c2ccco2)n1/N=C/C=C/c1ccccc1	16	12	63*	.	0	-7
O=C(CSc1ncccn1)N1CCN(C(=O)CSc2ncccn2)CC1	10	-2	-13	-3	-1	1
Cc1ccc(S(=O)(=O)/C(C#N)=C/c2c(N3CCC(C(N)=O)CC3)nc3ccccn3c2=O)cc1	-7	-2	-4	11*	0	34*
CCC1CN(C)C2Cc3c([nH]c4ccccc34)C(=O)CC1C2C(=O)OC (centres undefined)	0	1	5	.	4	0
CCC1(C)Cc2c(C#N)c(N)sc(=S)c2CO1 (centres undefined)	-32	-2	90*	2	-3	-3
Cc1ccccc1NC(=O)C1Cc2ccccc2CN1C(=O)c1ccco1 (centres undefined)	.	.	28	.	.	3
CN(C)/C=C1/Sc2ccccc2C1=O	62	28	32	4	2	19*
CCCCCCCc1nc2c(=O)n(C)c3ccccc3c2o1	-2	-10	63*	1	2	?
CCCCC(=O)NNC(=S)NC(=O)c1cccc([N+](=O)[O-])c1	10	30	94*	0	2	-1
COc1ccc(C2CC(c3ccccc3)=NN2c2ccc(S(N)(=O)=O)cc2)cc1OC (centres undefined)	24	2	32	0	3	-2
Brc1cccc(/C=N/Nc2nc(N3CCCCC3)nc(N3CCCCC3)n2)c1	.	.	-6	-2	-1	-4
Cc1ccc2nc(N3CCN(CCO)CC3)nc(-c3ccccc3)c2c1	.	.	5	.	.	?
SMILES	Runt-SMMHC FRET	Runt-CBFb FRET	PHOSPHO1 block	Efa HMGR inh	Wee1 degr inh	RanGTP-Imp inh
COc1ccc(-c2nnc(NC(=O)c3ccc(S(=O)(=O)N(C)CC4CCCO4)cc3)o2)c(OC)c1 (centres undefined)	.	.	37	.	.	?
Cc1c(Cl)cccc1NC(=O)CSc1ncnc2c1cnn2CCO	.	.	26	.	.	.
CC(C)C(NS(=O)(=O)c1ccc2c(c1)C(C)(C)C(=O)N2C)C(=O)NCc1ccccc1Cl (centres undefined)	.	.	5	.	.	?
Cc1ccc(NC(=O)CSc2nccn2Cc2ccccc2)cc1C	2	-3	86*	-4	1	3
O=C(/C=C/c1ccc([N+](=O)[O-])cc1)Nc1ncc([N+](=O)[O-])s1	-8	1	-106	7	22*	.
Cc1ccc(CN2CCNC2=O)cc1	-1	2	-4	-4	-2	-3
CC12CCC(=O)N1C(C(=O)Nc1nnc(SCc3ccc(F)cc3)s1)CS2 (centres undefined)	.	.	1	.	.	-3
COc1ccc(OC)c(N=c2ssnc2Cl)c1	55	42	29	-6	2	2
CN1CCN(c2ccc(C(=O)c3ccc(F)cc3)cc2)CC1	1	-2	10	0	9.0*	1
CCC(Sc1nc(C)cc(C)n1)C(=O)Nc1cc(C)on1 (centres undefined)	2	-1	18	-4	1	2
CCn1c(CNC(=O)Cc2ccc(OC)cc2)nnc1SCC(=O)Nc1nccs1	-2	0	-6	-1	11*	5
COC(=O)C1C(O)=C(C=Nc2ccc3ccccc3c2)C(=O)CC1(C)C (centres undefined)	6	1	36	2	2	-5
Cc1cccc(C)c1Nc1nnc(SC/C(O)=C(\C#N)c2nc3ccccc3[nH]2)s1	23	9	5	-8	-1	11
O=C(O)CCC(=O)N1CCN(c2nc(-c3ccccc3)c3cc(Br)ccc3n2)CC1	.	.	8	.	.	28*
CCC(C(=O)Nc1ccccc1OC)n1c(C(=O)OC)cc2ccsc21 (centres undefined)	3	-3	11	-1	4	-3
O=S(=O)(c1cc(O)ccc1O)c1cccc2c(S(=O)(=O)c3cc(O)ccc3O)cccc12	.	.	.	.	.	-2
FC(F)(F)c1cc(-c2cccs2)nc2cc(-c3ccccc3)nn12	-3	2	3	4	-1	46*
COC(=O)Nc1ccc2c(c1)N(C(=O)CCN1CCN3CCCC3C1)c1ccccc1S2 (centres undefined)	2	2	66*	-5	5	-4
CCc1ccccc1NC(=O)c1cccc(NC(=O)/C=C/c2ccco2)c1	-5	-5	-1	0	1	-1
COC(=O)c1c(NC(=O)c2ccccc2)sc2c1CC(C)(C)OC2	2	-1	2	-1	9.4*	3
CCCC(=O)NC(=S)Nc1ccc(Cl)cn1	0	2	-17	29*	5	-5
COCC(=O)N1CCC(Oc2ccc(C(=O)N3CCN(C)C[C@@H]3C(C)C)cc2)CC1	.	.	12	.	.	-5
